Square brackets hold non-standard residues; d marks the D form. Ends that are not written are not given here. Orn = NCCC[C@H](N)C(=O)O; Dab = NCC[C@H](N)C(=O)O; Dap = NC[C@H](N)C(=O)O
Assay: Circular dichroism
Assay type: physicochemical
Conditions: CD, PBS pH 7.4 (aqueous), 200 μM peptide, 25 °C, from MRE at 222 nm
How it was run: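 Spectra taken at 25 °C in PBS (137 mM NaCl, 2.7 mM KCl, 10 mM Na2HPO4, 1.8 mM KH2PO4, pH 7.4) with 200 μM peptide in a 0.1 cm quartz cuvette. Scanned 195–260 nm at 5 nm min−1, 0.50 nm bandwidth, 16 s integration. A single scan was solvent-corrected and converted to MRE. Helicity was calculated using the number of residues in the potential helical region and an empirical end-effect correction.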

Substance | % Helicity in PBS (value in parentheses)
AMRL[Dab]KFF[Dab]DFILQRKK [5_2–9_2] | 0.9%
AMRL[Orn]KFF[Dap]DFILQRKK [5_3–9_1] | 0.1%

Source: publication PMC11665275 (Organic & Biomolecular Chemistry, 2024)
